This is an account of results in ChEMBL document CHEMBL1221192, “Using substrate engineering to harness enzymatic promiscuity and expand biological catalysis” (Nat Chem Biol, 2006).

Substrate in series [1]: O=C(OC[C@H]1O[C@@H](O)[C@@H](O)[C@@H](O)[C@@H]1O)c1ccccc1
In words: (§1) Activity at Neisseria meningitidis lgtC by UV-VIS spectroscopy. The method, boiled down:
(§2)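 Continuous coupled assay: UDP release from LgtC-catalysed galactose transfer (UDP-Gal donor) coupled to NADH oxidation, followed at 340 nm (ε = 6.22 mM–1cm–1) in a temperature-controlled spectrophotometer. Initial rates were fitted directly to obtain kinetic parameters (kcat, Km, kcat/Km).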

Substrate in series [2]: OC[C@H]1O[C@@H](O[C@H]2[C@H](O)[C@@H](O)[C@H](OCc3ccccc3)O[C@@H]2CO)[C@H](O)[C@@H](O)[C@@H]1O
Described as §1. The procedure, abridged: as §2

Series [3] concerns the target LACTOSE, ANHYDROUS
The series is described as §1. The method, boiled down: as §2

Substrate in series [4]: O[C@@H]1[C@@H](O)[C@H](OCc2ccccc2)OC[C@H]1O
Described as §1. The method, boiled down:
as §2

Substrate in series [5]: CCCCCCCCO[C@@H]1OC[C@@H](O)[C@H](O)[C@H]1O
In words: (§3) Ratio of Kcat to Km for Neisseria meningitidis lgtC. The procedure, abridged: as §2

Substrate in series [6]: O=C(OC[C@H]1O[C@@H](O)[C@@H](O)[C@@H](O)[C@@H]1O)c1ccccc1
The series is described as §3. The method, boiled down: as §2

Substrate in series [7]: O[C@@H]1[C@H](O)[C@@H](O)OC[C@H]1O
The series is described as §3. The procedure, abridged: as §2

Substrate in series [8]: OC[C@H]1OC(O)[C@H](O)[C@H](O)[C@@H]1O
The series is described as §3. The procedure, abridged: as §2

Substrate in series [9]: O=C[C@H](O)[C@@H](O)[C@H](O)CO
The series is described as §3. The procedure, abridged:
as §2

Substrate in series [10]: OC[C@H]1O[C@@H](O[C@H]2[C@H](O)[C@@H](O)[C@H](OCc3ccccc3)O[C@@H]2CO)[C@H](O)[C@@H](O)[C@@H]1O
The description is as §3. The procedure, abridged:
as §2

Substrate in series [11]: O[C@H]1[C@H](O)[C@@H](O)[C@H](O)[C@@H](O)[C@H]1O
Described as §3. The procedure, abridged: as §2

Substrate in series [12]: CCCCCCCCO[C@@H]1O[C@H](CO)[C@H](O)[C@H](O)[C@H]1O
Described as §3. The method, boiled down: as §2

Substrate in series [13]: OC1OC[C@@H](O)[C@@H](O)[C@@H]1O
The description is as §3. The method, boiled down:
as §2

Series [14] concerns the target LACTOSE, ANHYDROUS
The description is as §3. The procedure, abridged:
as §2

Substrate in series [15]: CCCCCCCCO[C@@H]1O[C@H](CO)[C@@H](O)[C@H](O)[C@H]1O
Described as §3. The method, boiled down:
as §2

Substrate in series [16]: OC[C@H]1OC(O)[C@H](O)[C@@H](O)[C@@H]1O
The description is as §3. The method, boiled down:
as §2

Substrate in series [17]: O=C(O[C@@H]1CO[C@@H](O)[C@H](O)[C@H]1O)c1ccccc1
Described as §3. The procedure, abridged: as §2

Substrate in series [18]: O=C[C@H](O)[C@@H](O)[C@@H](O)[C@H](O)CO
The description is as §3. The method, boiled down: as §2

Substrate in series [19]: O[C@@H]1[C@@H](O)[C@H](OCc2ccccc2)OC[C@H]1O
Described as §3. The method, boiled down: as §2

Substrate in series [20]: OC[C@H]1OC(O)[C@@H](O)[C@@H](O)[C@@H]1O
The series is described as §3. The procedure, abridged: as §2

B1: Alpha 1,4 galactosyltransferase (Neisseria meningitidis), Q8KHJ3 (protein)
chain: MDIVFAADDNYAAYLCVAAKSVEAAHPDTEIRFHVLDAGISEANRAAVAANLRGGGNIRFIDVNPEDFAGFPLNIRHISITTYARLKLGEYIADCDKVLYLDIDVLVRDSLKPLWDTDLGDNWLGACIDLFVERQNAYKQKIGMADGEYYFNAGVLLINLKKWRQHDIFKMACEWVEQYKDVMQYQDQDILNGLFKGGVCYANSRFNFMPTNDAFMANRFASRHTDPLYRDRTYTAMPVAVSHYCGPAKPWHRDCTAWGAERFTELAGSLTSVPEEWRGKLAVPHRVFPTKRMLQRWRRKLSARFLRKIY
As a reminder, the Km is the concentration of substrate that gives half-maximal velocity. As usually defined, the kcat is the number of substrate molecules converted per active site and unit of time at saturation. The term kcat/Km denotes the second-order rate constant that governs catalysis at low substrate concentration. With B1, the Michaelis-Menten constant (Km) in [1] turned out to be 30 mM; in series [2], 35 mM; in [3] it was 40 mM; in series [4], 15 mM. Moreover, the catalytic constant (kcat) stood at 2.5 s⁻¹ in series [1], 1 s⁻¹ in [2], 160 s⁻¹ in series [3] and 10 s⁻¹ in series [4]. The specificity constant (kcat/Km) in series [5] was 367 M⁻¹ s⁻¹; in series [6] it was 83.3 M⁻¹ s⁻¹; in series [7], 5 M⁻¹ s⁻¹; in series [8] it was 0.833 M⁻¹ s⁻¹; in series [9] it was 30 M⁻¹ s⁻¹; in [10] it was 28.3 M⁻¹ s⁻¹. The kcat/Km in series [11] amounted to 3.33 M⁻¹ s⁻¹; in [12], 63.3 M⁻¹ s⁻¹; in series [13], 1.67 M⁻¹ s⁻¹; in series [14], 4000 M⁻¹ s⁻¹; in series [15] it was 23.3 M⁻¹ s⁻¹; in series [16] it was 3.33 M⁻¹ s⁻¹. Besides, the kcat/Km in series [17] stood at 200 M⁻¹ s⁻¹; in [18], 5 M⁻¹ s⁻¹; in series [19] it was 667 M⁻¹ s⁻¹; in series [20], 5 M⁻¹ s⁻¹.
